Data on 43 compounds can be found in article PMC2916699 (Journal of molecular biology, 2009).

In assay [1] the target is FTase·I2 complex (Rattus norvegicus, UniProt Q02293+Q04631). The experiment in a line: Peptide binding affinity by fluorescence anisotropy. On the technique in general: Fluorescence polarisation rises when a labelled molecule tumbles more slowly, as on binding a larger partner.
The target in assay [2] is T1, protein farnesyltransferase (FTase) (Rattus norvegicus, UniProt Q02293+Q04631). It counts as biochemical. The settings on record: single-turnover only (STO) peptides, initial library, 0.4–0.8 μM FTase, 50–100 μM dansylated peptide, 0.1–0.2 μM FPP, 50 mM HEPPSO pH 7.8, 5 mM MgCl2, 2 mM TCEP, 25 °C. The gist of the method:
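Stopped-flow, pre-mix levels: FTase (0.8–1.6 μM) with FPP (0.2–0.4 μM) in HEPPSO pH 7.8, MgCl2, TCEP, plus a phosphate mop (PNPase 0.5 units mL−1, 15 mM 7-methylguanosine). This is mixed 1:1 with dansylated peptide (100 or 200 μM) containing MDCC-labelled A197C PBP (5–10 μM), inorganic pyrophosphatase and the mop. Emission is followed at 450 nm, and a single-exponential fit gives kfarn.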

The target of assay [3] is T1, protein farnesyltransferase (FTase). The experiment in a line: Steady state continuous dansyl fluorescence assay, kcat/Km peptide. The settings on record: multiple-turnover substrates, 25 °C; for kcat/KM^peptide: targeted library, dansyl fluorescence; for kcat/Km: initial library, 10 μM FPP, 0.4–10 μM dansylated peptide, 25–300 nM FTase, 50 mM HEPPSO pH 7.8, 5 mM TCEP, 5 mM MgCl2, 10 μM ZnCl. The assay is classed as biochemical. The gist of the method:
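Dansyl-TKCxxx peptides (0.4–10 μM) with saturating FPP 10 μM, 50 mM HEPPSO pH 7.8, 5 mM TCEP, 5 mM MgCl2, 10 μM ZnCl, 25 °C. FTase (25–300 nM) started the reaction. Dansyl fluorescence (ex 340, em 520 nm) followed to endpoint (~2–6 h). Rates converted to product using endpoint fluorescence. kcat/Km from linear or Michaelis–Menten fit of V/[E] versus peptide.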

Read-outs that look alike come from different tables or passages of the source. Where a SMILES comes first, the peptide text is derived from it. The star is where a group is joined. Dansyl = CN(C)c1cccc2c(S(=O)(=O)*)cccc12

Compound `CC[C@H](C)[C@H](NC(=O)[C@H](CS)NC(=O)[C@H](CCCCN)NC(=O)[C@@H](NS(=O)(=O)c1cccc2c(N(C)C)cccc12)[C@@H](C)O)C(=O)N[C@H](C(=O)N[C@@H](C)C(=O)O)C(C)C` [CIVA] (Dansyl-TKCIVA-OH) registered a Kd in assay [1] of 5 ± 2 nM.

On to `CC[C@H](C)[C@H](NC(=O)[C@H](CO)NC(=O)[C@H](CS)NC(=O)[C@H](CCCCN)NC(=O)[C@@H](NS(=O)(=O)c1cccc2c(N(C)C)cccc12)[C@@H](C)O)C(=O)N[C@@H](CCSC)C(=O)O` [CSIM] (Dansyl-TKCSIM-OH), for which, in assay [1], binding was put at a Kd of 6 ± 2 nM.

CAKS returned a kfarn in assay [2] of 2.3 ± 0.2 s⁻¹.

As for CALQ, in assay [3], the “kcat/KM^peptide” value was found to be 12000 ± 2000 M⁻¹ s⁻¹.

On to CALV, for which the “kcat/KM^peptide” value in assay [3] was 100 ± 20 M⁻¹ s⁻¹.

As to CAVL, the kfarn in assay [2] was found to be 0.91 ± 0.09 s⁻¹.

As for CDVK, the “kcat/KM^peptide” value in assay [3] worked out at 3600 ± 800 M⁻¹ s⁻¹.

Take CEIQ: in assay [3], the “kcat/KM^peptide” value was 3100 ± 600 M⁻¹ s⁻¹.

For the compound CFPS, the “kcat/KM^peptide” value in assay [3] was 4700 ± 500 M⁻¹ s⁻¹.

As for CFTN, the “kcat/KM^peptide” value in assay [3] came out at 970 ± 70 M⁻¹ s⁻¹.

Consider CFVN, for which the “kcat/KM^peptide” value in assay [3] is 2100 ± 700 M⁻¹ s⁻¹.

In the case of CGIA, the kcat/Km in assay [3] was determined as 160 ± 50 M⁻¹ s⁻¹.

Regarding CGLF, the specificity constant (kcat/Km) in assay [3] was 450 ± 60 M⁻¹ s⁻¹.

Take CGLY: the kcat/Km in assay [3] was found to be 1000 ± 100 M⁻¹ s⁻¹.

CGVV: the “kcat/KM^peptide” value in assay [3] was found to be 90 ± 30 M⁻¹ s⁻¹.

As to CHIM, in assay [3], the “kcat/KM^peptide” value amounted to 3300 ± 400 M⁻¹ s⁻¹.

In the case of CHIQ, in assay [3], the “kcat/KM^peptide” value turned out to be 2200 ± 600 M⁻¹ s⁻¹.

With CHLM, the “kcat/KM^peptide” value in assay [3] was 2000 ± 300 M⁻¹ s⁻¹.

Take CHLS: in assay [3], the “kcat/KM^peptide” value is 460 ± 20 M⁻¹ s⁻¹.

Turning to CHVM, the “kcat/KM^peptide” value in assay [3] came to 10000 ± 8000 M⁻¹ s⁻¹.

For CHVQ, in assay [3], the “kcat/KM^peptide” value came out at 4500 ± 800 M⁻¹ s⁻¹.

Turning to CKIV, the “kcat/KM^peptide” value in assay [3] stood at 870 ± 70 M⁻¹ s⁻¹.

Take CLLV: in assay [3], the “kcat/KM^peptide” value was 100 ± 60 M⁻¹ s⁻¹.

On to CLML, for which the kcat/Km in assay [3] was 150 ± 20 M⁻¹ s⁻¹.

Consider CNLK, for which, in assay [3], the “kcat/KM^peptide” value stood at 6300 ± 1600 M⁻¹ s⁻¹.

Consider CNLM, for which, in assay [3], the kcat/Km came to 1000 ± 300 M⁻¹ s⁻¹.

CPLG returned a kfarn in assay [2] of 0.019 ± 0.001 s⁻¹.

For CQTA, the kcat/Km in assay [3] is 530 ± 20 M⁻¹ s⁻¹.

With CSEA, the kfarn in assay [2] amounted to 0.020 ± 0.002 s⁻¹.

Regarding CSLA, the “kcat/KM^peptide” value in assay [3] was found to be 2500 ± 300 M⁻¹ s⁻¹.

Take CSLH: the “kcat/KM^peptide” value in assay [3] was 210 ± 10 M⁻¹ s⁻¹.

Consider CSVQ, for which the kcat/Km in assay [3] was 1200 ± 400 M⁻¹ s⁻¹.

As for CTIV, the “kcat/KM^peptide” value in assay [3] was found to be 7200 ± 800 M⁻¹ s⁻¹.

As to CTVF, the catalytic efficiency (kcat/Km) in assay [3] turned out to be 1300 ± 100 M⁻¹ s⁻¹.

For the compound CTVS, the “kcat/KM^peptide” value in assay [3] worked out at 5800 ± 1200 M⁻¹ s⁻¹.

With CVHF, in assay [3], the “kcat/KM^peptide” value came to 460 ± 40 M⁻¹ s⁻¹.

CVLL: in assay [2], the kfarn worked out at 0.83 ± 0.08 s⁻¹.

In the case of CVLQ, the kcat/Km in assay [3] came out at 780 ± 30 M⁻¹ s⁻¹.

On to CVQM, for which the kcat/Km in assay [3] turned out to be 270 ± 30 M⁻¹ s⁻¹.

CVSS showed a kfarn in assay [2] of 0.097 ± 0.009 s⁻¹.

With CYIS, the “kcat/KM^peptide” value in assay [3] is 12000 ± 5000 M⁻¹ s⁻¹.

Turning to CYLA, in assay [3], the “kcat/KM^peptide” value amounted to 4700 ± 300 M⁻¹ s⁻¹.

As to TKCYSN, the kfarn in assay [2] was found to be 0.0025 ± 0.0002 s⁻¹; in assay [2] (listed as TKCYSN), 0.0025 s⁻¹.

Usually Kd stands for the equilibrium constant for the complex coming apart. Lower therefore signals tighter binding. What is called kcat/Km is the turnover number divided by the Michaelis constant.
